Drawing on ChEMBL document CHEMBL1153427, “1-Sulfonyl-4-acylpiperazines as selective cannabinoid-1 receptor (CB1R) inverse agonists for the treatment of obesity” (J Med Chem, 2009), this text covers IC50 and EC50 for 56 molecules.

Test [1] addresses T1, Cannabinoid receptor 1 (Homo sapiens, UniProt P21554). Put plainly: Displacement of [3H]CP-55940 from human recombinant CB1R expressed in CHO cells. Format: cell-based. The gist of the method:
(§1)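 Radioligand competition used 0.5 nM [³H]CP55940 with recombinant human CB1R-CHO or CB2R-CHO membranes. Bound and free ligand were separated by filtration, and IC₅₀ came from nonlinear curve fitting.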
In general terms: In a radioligand displacement assay an active substance lowers the binding of a labelled ligand.

In test [2] the target is T1, Cannabinoid receptor 1. The test can be described thus: Inverse agonist activity at human recombinant CB1R expressed in CHO cells assessed as increase in forskolin-stimulated cAMP level. Format: functional, cell-based. The gist of the method: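 Recombinant CB1R-CHO cells were incubated with test compound across a range of concentrations, plus forskolin and the phosphodiesterase inhibitor IBMX. Buffer was Earle's balanced salt solution with 5 mM MgCl₂, 10 mM HEPES pH 7.3 and 1 mg/mL BSA, for 30 min at room temperature, with cAMP read out.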
In general terms: cAMP levels reflect the balance of adenylyl cyclase and phosphodiesterase activity.

Test [3] has as its target Cannabinoid receptor 2 (Homo sapiens, UniProt P34972). The test can be described thus: Displacement of [3H]CP-55940 from human recombinant CB2R expressed in CHO cells. Format: cell-based. The gist of the method: as §1

Cannabinoid receptor 2, sequence (P34972 whole entry): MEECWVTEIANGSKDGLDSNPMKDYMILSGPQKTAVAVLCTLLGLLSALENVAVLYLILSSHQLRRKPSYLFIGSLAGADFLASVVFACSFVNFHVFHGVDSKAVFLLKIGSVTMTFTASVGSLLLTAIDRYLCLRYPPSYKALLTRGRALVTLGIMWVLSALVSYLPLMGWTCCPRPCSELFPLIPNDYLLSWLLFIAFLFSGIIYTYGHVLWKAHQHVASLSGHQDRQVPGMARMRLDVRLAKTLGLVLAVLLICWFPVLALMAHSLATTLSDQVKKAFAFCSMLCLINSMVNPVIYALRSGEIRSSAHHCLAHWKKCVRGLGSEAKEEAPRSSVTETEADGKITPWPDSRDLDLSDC
T1 sequence (P21554 whole entry): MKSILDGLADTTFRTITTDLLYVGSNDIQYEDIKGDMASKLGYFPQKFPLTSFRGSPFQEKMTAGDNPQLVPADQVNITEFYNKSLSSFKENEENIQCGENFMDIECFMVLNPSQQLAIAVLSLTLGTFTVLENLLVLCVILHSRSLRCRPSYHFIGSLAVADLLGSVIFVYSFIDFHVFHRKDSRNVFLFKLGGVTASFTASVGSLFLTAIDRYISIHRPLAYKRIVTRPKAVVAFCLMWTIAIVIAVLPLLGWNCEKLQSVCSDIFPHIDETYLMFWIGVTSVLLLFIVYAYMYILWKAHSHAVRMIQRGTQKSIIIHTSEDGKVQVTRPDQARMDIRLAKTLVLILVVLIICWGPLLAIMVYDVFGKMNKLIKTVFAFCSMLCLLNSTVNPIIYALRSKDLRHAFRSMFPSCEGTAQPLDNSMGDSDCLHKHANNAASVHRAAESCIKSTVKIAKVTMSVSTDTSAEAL

In the case of `O=C(C1CC1)N1CCN(S(=O)(=O)c2cc(Cl)cc(Cl)c2)CC1`, the IC50 in test [1] stood at 780 nM. Moreover, the EC50 in test [2] amounted to 5 nM.
On the same counts, the results for `O=C(Cc1cccc(C(F)(F)F)c1)N1CCN(S(=O)(=O)c2cc(Cl)cc(Cl)c2)CC1` are 150 nM and 4.6 nM.
As to `O=C(C1CC1)N1CCN(S(=O)(=O)c2cc(Cl)ccc2Cl)CC1`, the IC50 in test [1] was found to be 6400 nM. The EC50 in test [2] worked out at 90 nM.
With `O=C(C1CC1)N1CCN(S(=O)(=O)c2c(Cl)cccc2Cl)CC1`, in test [1], the IC50 was 9700 nM. Also, the EC50 in test [2] turned out to be 1500 nM.
Taken in the same sequence, the figures for `O=C(C1CCCCC1)N1CCN(S(=O)(=O)c2cccc(C(F)(F)F)c2)CC1` were 4200 nM and over 10000 nM.
On the same counts, the results for `O=C(Cc1ccccn1)N1CCN(S(=O)(=O)c2cc(Cl)cc(Cl)c2)CC1` are 3000 nM and 40 nM.
Regarding `O=C(C1CC1)N1CCN(S(=O)(=O)c2ccc(Cl)cc2)CC1`, in test [1], the IC50 amounted to 3500 nM. Also, in test [2], the half-maximal effective concentration (EC50) is over 10000 nM.
For the molecule `O=C(C1CC1)N1CCN(S(=O)(=O)c2c(Cl)cc(Cl)cc2Cl)CC1`, in test [1], the IC50 stood at 9700 nM. The EC50 in test [2] worked out at 1500 nM.
On to `O=C(C1CCCCC1)N1C2CC1CN(S(=O)(=O)c1cccc3ccccc13)C2`, for which, in test [1], the IC50 is over 10000 nM. For the same molecule, the EC50 in test [2] came to 900 nM.
With `CN(C)C(=O)Oc1cc(C(F)(F)F)cc(S(=O)(=O)N2CCN(C(=O)[C@@H]3C[C@H]3c3ccc(C(F)(F)F)cc3)CC2)c1`, the concentration for half-maximal inhibition (IC50) in test [1] is 2 nM.
Turning to `O=C([C@@H]1C[C@H]1c1ccc(C(F)(F)F)cc1)N1CCN(S(=O)(=O)c2cc(-n3cccn3)cc(C(F)(F)F)c2)CC1`, the IC50 in test [1] was 0.7 nM; in test [3], over 10 µM.
On the same counts, the results for `O=C([C@@H]1C[C@H]1c1ccc(C(F)(F)F)cc1)N1CCN(S(=O)(=O)c2cc(-n3nccn3)cc(C(F)(F)F)c2)CC1` are 0.6 nM and over 10 µM.
For `O=C([C@@H]1C[C@H]1c1ccc(C(F)(F)F)cc1)N1CCN(S(=O)(=O)c2cc(-n3cncn3)cc(C(F)(F)F)c2)CC1`, the IC50 in test [1] was 7 nM; in test [3] it was over 10 µM.
`O=C([C@@H]1C[C@H]1c1ccc(C(F)(F)F)cc1)N1CCN(S(=O)(=O)c2cc(-n3ccnn3)cc(C(F)(F)F)c2)CC1`: the IC50 is 50 nM in test [1] and over 10 µM in test [3].
As for `O=C([C@@H]1C[C@H]1c1ccc(C(F)(F)F)cc1)N1CCN(S(=O)(=O)c2cc(-c3ncon3)cc(C(F)(F)F)c2)CC1`, the IC50 is 0.3 nM in test [1] and over 10 µM in test [3].
Taken in the same sequence, the figures for `Cc1[nH]ncc1-c1cc(C(F)(F)F)cc(S(=O)(=O)N2CCN(C(=O)[C@@H]3C[C@H]3c3ccc(C(F)(F)F)cc3)CC2)c1` were 20 nM and over 10 µM.
For the molecule `O=C([C@@H]1C[C@H]1c1ccc(C(F)(F)F)cc1)N1CCN(S(=O)(=O)c2cc(-c3n[nH]c(=O)o3)cc(C(F)(F)F)c2)CC1`, the IC50 in test [1] was 100 nM; in test [3] it was over 10 µM.
Taken in the same sequence, the figures for `O=C([C@@H]1C[C@H]1c1ccc(C(F)(F)F)cc1)N1CCN(S(=O)(=O)c2cc(-c3n[nH]c(=O)[nH]3)cc(C(F)(F)F)c2)CC1` were 400 nM and over 10 µM.
As to `Nc1nnc(-c2cc(C(F)(F)F)cc(S(=O)(=O)N3CCN(C(=O)[C@@H]4C[C@H]4c4ccc(C(F)(F)F)cc4)CC3)c2)o1`, the results for the IC50 in test [1] and in test [3] were 400 nM and over 10 µM, respectively.
As to `Cc1nnc(-c2cc(C(F)(F)F)cc(S(=O)(=O)N3CCN(C(=O)[C@@H]4C[C@H]4c4ccc(C(F)(F)F)cc4)CC3)c2)[nH]1`, the values for the IC50 in test [1] and in test [3] were 10 nM and over 10 µM, respectively.
Take `CC(C)(C)C(=O)Oc1cc(C(F)(F)F)cc(S(=O)(=O)N2CCN(C(=O)[C@@H]3C[C@H]3c3ccc(C(F)(F)F)cc3)CC2)c1`: the IC50 in test [1] was found to be 8 nM.
Regarding `CCOC(=O)Oc1cc(C(F)(F)F)cc(S(=O)(=O)N2CCN(C(=O)[C@@H]3C[C@H]3c3ccc(C(F)(F)F)cc3)CC2)c1`, the IC50 in test [1] stood at 8 nM.
With `O=C(CCc1ccc(C(F)(F)F)cc1)N1CCN(S(=O)(=O)c2cc(Cl)cc(Cl)c2)CC1`, the IC50 in test [1] is 26 nM. In addition, the EC50 in test [2] came out at 0.5 nM.
For the molecule `O=C(C1CCCCC1)N1CCN(S(=O)(=O)c2cc(C(F)(F)F)cc(C(F)(F)F)c2)CC1`, in test [3], the 50% inhibitory concentration (IC50) was over 10 µM. Further, the EC50 in test [2] worked out at 1 nM.
Taken in the same sequence, the figures for `O=C(C1CCCCC1)N1CCN(S(=O)(=O)c2cc(Cl)cc(Cl)c2)CC1` were over 10 µM and 0.5 nM.
`O=C(C1CCCCC1)N1C2CCC1CN(S(=O)(=O)c1cccc3ccccc13)C2`: the IC50 in test [1] was found to be 3100 nM. Also, in test [2], the EC50 stood at 300 nM.
With `O=C(Cc1ccc(C(F)(F)F)cc1)N1CCN(S(=O)(=O)c2cc(C(F)(F)F)cc(C(F)(F)F)c2)C1`, in test [1], the IC50 is over 10000 nM. For the same molecule, in test [2], the EC50 was over 10000 nM.
Turning to `CC1CN(C(=O)C2CCCCC2)CCN1S(=O)(=O)c1cccc2ccccc12` (configuration not stated), in test [1], the IC50 was 4700 nM. Also, the EC50 in test [2] is 180 nM.
Taken in the same sequence, the figures for `O=C(C1CCCCC1)N1CCN(S(=O)(=O)c2cccc3ccccc23)CC1C(F)(F)F` (configuration not stated) were 290 nM and 2.5 nM.
On to `O=C(Cc1ccccc1)N1CCN(S(=O)(=O)c2cc(Cl)cc(Cl)c2)CC1`, for which the 50% inhibitory concentration (IC50) in test [1] is 800 nM. Besides, the EC50 in test [2] was 2 nM.
For `CC(C)(O)c1cc(C(F)(F)F)cc(S(=O)(=O)N2CCN(C(=O)[C@@H]3C[C@H]3c3ccc(C(F)(F)F)cc3)CC2)c1`, the IC50 was 8 nM in test [1] and over 10 µM in test [3].
Regarding `O=C(C1CCCCC1)N1CCN(S(=O)(=O)c2cccc(-c3ccccc3)c2)CC1`, the 50% inhibitory concentration (IC50) in test [1] was 200 nM; in test [3], over 10 µM. Also, the EC50 in test [2] came out at 6 nM.
For `COc1cc(C(F)(F)F)cc(S(=O)(=O)N2CCN(C(=O)[C@@H]3C[C@H]3c3ccc(C(F)(F)F)cc3)CC2)c1`, in test [1], the IC50 stood at 0.5 nM.
As for `C[C@@H]1CN(S(=O)(=O)c2cccc3ccccc23)C[C@H](C)N1C(=O)C1CCCCC1`, the IC50 in test [1] was 2800 nM. In addition, the EC50 in test [2] was found to be 8 nM.
Taken in the same sequence, the figures for `O=C(Cc1ccc(C(F)(F)F)cc1)N1CCN(S(=O)(=O)c2cc(Cl)cc(Cl)c2)CC1` were 16 nM and 0.5 nM.
On the same counts, the results for `O=C(Cc1ccccc1C(F)(F)F)N1CCN(S(=O)(=O)c2cc(Cl)cc(Cl)c2)CC1` are 470 nM and 2.2 nM.
With `N#Cc1ccc(CC(=O)N2CCN(S(=O)(=O)c3cc(Cl)cc(Cl)c3)CC2)cc1`, in test [2], the EC50 was 0.5 nM.
As for `O=C(C1CC1)N1CCN(S(=O)(=O)c2cc(Cl)c(Cl)cc2Cl)CC1`, in test [1], the IC50 was 9700 nM. The concentration for a half-maximal effect (EC50) in test [2] was found to be 1500 nM.
Take `O=C([C@@H]1C[C@H]1c1ccc(C(F)(F)F)cc1)N1CCN(S(=O)(=O)c2cc(-c3cn[nH]c3)cc(C(F)(F)F)c2)CC1`: the IC50 in test [1] is 9 nM; in test [3], over 10 µM.
Regarding `O=C([C@@H]1C[C@H]1c1ccc(C(F)(F)F)cc1)N1CCN(S(=O)(=O)c2cc(C(F)(F)F)cc(C(F)(F)CO)c2)CC1`, the IC50 in test [1] was 5 nM; in test [3] it was over 10 µM.
For the molecule `O=C([C@@H]1C[C@H]1c1ccc(C(F)(F)F)cc1)N1CCN(S(=O)(=O)c2cc(-c3noc(=O)[nH]3)cc(C(F)(F)F)c2)CC1`, the IC50 in test [1] is 200 nM; in test [3], over 10 µM.
On to `O=C(c1ccccc1)N1CCN(S(=O)(=O)c2cc(C(F)(F)F)cc(C(F)(F)F)c2)CC1`, for which the 50% inhibitory concentration (IC50) in test [1] is over 10000 nM. Also, the EC50 in test [2] was over 10000 nM.
As to `O=C(Cc1ccc(C(F)(F)F)cc1)N1CC(NS(=O)(=O)c2cc(C(F)(F)F)cc(C(F)(F)F)c2)C1`, the IC50 in test [1] is over 10000 nM. Also, the EC50 in test [2] was over 10000 nM.
With `O=C([C@@H]1C[C@H]1c1ccc(C(F)(F)F)cc1)N1CCN(S(=O)(=O)c2cc(O)cc(C(F)(F)F)c2)CC1`, the IC50 in test [1] was 6 nM.
Regarding `CC1CN(S(=O)(=O)c2cccc3ccccc23)CCN1C(=O)C1CCCCC1` (configuration not stated), the IC50 in test [1] was found to be 310 nM. Further, the 50% effective concentration (EC50) in test [2] is 7 nM.
Taken in the same sequence, the figures for `CC(C)(C(=O)N1CCN(S(=O)(=O)c2cc(Cl)cc(Cl)c2)CC1)c1ccccc1` were 230 nM and 2.8 nM.
As to `Cc1cc(C)cc(S(=O)(=O)N2CCN(C(=O)C3CCCCC3)CC2)c1`, the IC50 in test [1] is 400 nM; in test [3], over 10 µM. Also, in test [2], the EC50 is 1.1 nM.
As to `O=C(Cc1ccc(C(F)(F)F)cc1)NC1CN(S(=O)(=O)c2cc(C(F)(F)F)cc(C(F)(F)F)c2)C1`, the IC50 in test [1] was over 10000 nM. Also, the EC50 in test [2] was over 10000 nM.
For `CC(C)Oc1cc(C(F)(F)F)cc(S(=O)(=O)N2CCN(C(=O)[C@@H]3C[C@H]3c3ccc(C(F)(F)F)cc3)CC2)c1`, the IC50 in test [1] amounted to 0.3 nM.
As for `O=C(C1CCCCC1)N1CCN(S(=O)(=O)c2cccc3ccccc23)CC1c1ccccc1` (configuration not stated), the IC50 in test [1] came to 9000 nM. Moreover, the EC50 in test [2] worked out at 600 nM.
Taken in the same sequence, the figures for `CC1(C)CN(S(=O)(=O)c2cccc3ccccc23)CCN1C(=O)C1CCCCC1` were 700 nM and 0.6 nM.
With `O=C([C@@H]1C[C@H]1c1ccc(C(F)(F)F)cc1)N1CCN(S(=O)(=O)c2cc(-c3c[nH]nn3)cc(C(F)(F)F)c2)CC1`, the concentration for half-maximal inhibition (IC50) in test [1] was 3 nM; in test [3], over 10 µM.
`O=C1CSC(c2cc(C(F)(F)F)cc(S(=O)(=O)N3CCN(C(=O)[C@@H]4C[C@H]4c4ccc(C(F)(F)F)cc4)CC3)c2)=N1`: the IC50 was 10 nM in test [1] and over 10 µM in test [3].
In the case of `CC(C(=O)N1CCN(S(=O)(=O)c2cc(Cl)cc(Cl)c2)CC1)c1ccccc1` (racemic), the IC50 in test [1] came out at 220 nM. Further, in test [2], the EC50 stood at 0.3 nM.
On the same counts, the results for `CC(C(=O)N1CCN(S(=O)(=O)c2cc(Cl)cc(Cl)c2)CC1)c1ccc(C(F)(F)F)cc1` (stereo in doubt; 20a) are 20 nM and 1.5 nM.
As for `CC(C(=O)N1CCN(S(=O)(=O)c2cc(Cl)cc(Cl)c2)CC1)c1ccc(C(F)(F)F)cc1` (stereo in doubt; 20b), the IC50 in test [1] was 400 nM. For the same molecule, the EC50 in test [2] worked out at 11 nM.

Broadly, the IC50 is the concentration that gives 50% inhibition. One may read the EC50 as the midpoint of the concentration-response curve.
